Source: ChEMBL document CHEMBL4190246, “Phytochemical Studies on Two Australian Anigozanthos Plant Species” (J Nat Prod, 2017)
Active and inactive are the calls of the source. The calls are words filed in the database; no cut-off is given here.

Legend:
Assay type in all cases: functional, organism-based
[1] = test system: Candida albicans; experiment: Antimicrobial activity against Candida albicans ATCC 90028 at 32 ug/ml after 24 hrs by resazurin dye based assay
Outline: (§1)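 Fungi grown 3 days on yeast extract–peptone dextrose agar at 30 °C, then diluted in yeast nitrogen base broth to 2.5 × 10^5 CFU/mL. Samples from 10 mg/mL DMSO stocks, duplicate wells, final 32 μg/mL; 35 °C, 24 h. Resazurin added (0.001% final), 2 h more at 35 °C, absorbance at 530 nm. Percent inhibition against on-plate controls; Z-scores.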

[2] = test system: Staphylococcus aureus; experiment: Antimicrobial activity against methicillin-resistant Staphylococcus aureus ATCC 43300 at 32 ug/ml after 18 hrs
Outline: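 Single-concentration screen (COADD): samples dissolved in DMSO at 10 mg/mL stock, plated in duplicate; overnight culture in cation-adjusted Mueller Hinton broth at 37 °C added to 5 × 10^5 CFU/mL, final 32 μg/mL. Incubated 37 °C. Read-out absorbance 600 nm; percent growth inhibition versus media-only and untreated-cell controls on the same plate; significance by Z-score from sample wells.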

[3] = test system: Cryptococcus neoformans; experiment: Antimicrobial activity against Cryptococcus neoformans ATCC 208821 at 32 ug/ml after 24 hrs by resazurin dye based assay; outline: as §1
[4] = test system: Klebsiella pneumoniae; experiment: Antimicrobial activity against Klebsiella pneumoniae ATCC 700603 at 32 ug/ml after 18 hrs
Outline: (§2)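 Single-concentration screen: samples from 10 mg/mL DMSO stocks, duplicate wells; overnight culture in cation-adjusted Mueller Hinton broth at 37 °C, added to 5 × 10^5 CFU/mL, final compound 32 μg/mL; 37 °C, 18 h. Growth read as absorbance at 600 nm; percent inhibition against media-only and untreated-cell controls on the same plate, significance by Z-score.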

[5] = test system: Escherichia coli; experiment: Antimicrobial activity against Escherichia coli ATCC 25922 at 32 ug/ml after 18 hrs; outline: as §2
[6] = test system: Acinetobacter baumannii; experiment: Antimicrobial activity against Acinetobacter baumannii ATCC 19606 at 32 ug/ml after 18 hrs; conditions: ATCC 19606 = CIP 70.34 = JCM 6841; outline: as §2
[7] = test system: Pseudomonas aeruginosa; experiment: Antimicrobial activity against Pseudomonas aeruginosa ATCC 27853 at 32 ug/ml after 18 hrs; outline: as §2
[8] = test system: Acinetobacter baumannii; experiment: Antimicrobial activity against Acinetobacter baumannii ATCC 19606 at 52.4 uM after 18 hrs; conditions: ATCC 19606 = CIP 70.34 = JCM 6841; outline: as §2
[9] = test system: Acinetobacter baumannii; experiment: Antimicrobial activity against Acinetobacter baumannii ATCC 19606 at 53.9 uM after 18 hrs; conditions: ATCC 19606 = CIP 70.34 = JCM 6841; outline: as §2
[10] = test system: Acinetobacter baumannii; experiment: Antimicrobial activity against Acinetobacter baumannii ATCC 19606 at 94.9 uM after 18 hrs; conditions: ATCC 19606 = CIP 70.34 = JCM 6841; outline: as §2

Row | SMILES | Activity [1] | Activity [2] | Activity [3] | Activity [4] | Activity [5] | Activity [6] | Activity [7] | Activity [8] | Activity [9] | Activity [10]
1 | O=c1c(O)c(-c2ccc(O)cc2)oc2cc(O)cc(O)c12 | inactive | inactive | inactive | inactive | inactive | inactive | inactive |  |  | 
2 | O=c1cc(-c2ccc(O)c(O)c2)oc2cc(O[C@@H]3O[C@H](CO)[C@@H](O)[C@H](O)[C@H]3O)cc(O)c12 | inactive | inactive | inactive | inactive | inactive | inactive | inactive |  |  | 
3 | O=C(/C=C/c1ccc(O)cc1)OC[C@H]1O[C@@H](Oc2cc3c(O)cc(O)cc3[o+]c2-c2ccc(O)c(O)c2)[C@H](O)[C@@H](O)[C@@H]1O | inactive | inactive | inactive | inactive | inactive | inactive | inactive |  |  | 
4 | C[C@@H]1O[C@@H](OC[C@H]2O[C@@H](Oc3cc4c(O)cc(O)cc4[o+]c3-c3ccc(O)c(O)c3)[C@H](O)[C@@H](O)[C@@H]2O)[C@H](O)[C@H](O)[C@H]1O | inactive | inactive | inactive | inactive | inactive |  | inactive | Active |  | 
5 | C[C@@H]1O[C@@H](OC[C@H]2O[C@@H](Oc3c(-c4ccc(O)cc4)oc4cc(O)cc(O)c4c3=O)[C@H](O)[C@@H](O)[C@@H]2O)[C@H](O)[C@H](O)[C@H]1O | inactive | inactive | inactive | inactive | inactive |  | inactive |  | Active | 
6 | O=C(/C=C/c1ccc(O)cc1)OC[C@H]1O[C@@H](Oc2c(-c3ccc(O)cc3)oc3cc(O)cc(O)c3c2=O)[C@H](O)[C@@H](O)[C@@H]1O | inactive | inactive | inactive | inactive | inactive | inactive | inactive |  |  | 
7 | NC(CCCC(OC(=O)/C=C/c1ccc(O)cc1)C(=O)O)C(=O)O (stereo unspecified) | inactive | inactive | inactive | inactive | inactive |  | inactive |  |  | Active
8 | O=C1c2c(O)cc(O)cc2O[C@H](c2ccc(O)c(O)c2)[C@H]1O | inactive | inactive | inactive | inactive | inactive | inactive | inactive |  |  | 
9 | O=c1c(O[C@@H]2O[C@H](CO)[C@@H](O)[C@H](O)[C@H]2O)c(-c2ccc(O)c(O)c2)oc2cc(O)cc(O)c12 | inactive | inactive | inactive | inactive | inactive | inactive | inactive |  |  | 
10 | O=C(/C=C/c1ccc(O)cc1)O[C@H]1[C@H](O)[C@@H](O)[C@H](Oc2cc(O)c(O)c(C(=O)/C=C/c3ccc(O)cc3)c2)O[C@@H]1CO | inactive | inactive | inactive | inactive | inactive | inactive | inactive |  |  | 
11 | O=C(/C=C/c1ccc(O)cc1)OC[C@H]1O[C@@H](Oc2c(-c3ccc(O)c(O)c3)oc3cc(O)cc(O)c3c2=O)[C@H](O)[C@@H](O)[C@@H]1O | inactive | inactive | inactive | inactive | inactive | inactive | inactive |  |  | 
12 | O=C(O)[C@H]1O[C@@H](Oc2cc(O)c3c(=O)cc(-c4ccc(O)cc4)oc3c2)[C@H](O)[C@@H](O)[C@@H]1O | inactive | inactive | inactive | inactive | inactive | inactive | inactive |  |  | 
13 | C[C@@H]1O[C@@H](OC[C@H]2O[C@@H](Oc3c(-c4ccc(O)c(O)c4)oc4cc(O)cc(O)c4c3=O)[C@H](O)[C@@H](O)[C@@H]2O)[C@H](O)[C@H](O)[C@H]1O | inactive | inactive | inactive | inactive | inactive | inactive | inactive |  |  | 
